Compound activity (PubChem)
Most compounds without a hit are left out; they make up all but 2.9% or so of the library.
HTRA1 inh: blocks human HTRA1 serine peptidase; Q92743; recombinant HTRA1, FP-rhodamine activity-based probe, fluorescence polarization; inhibition, % at 5.96 µM; hit rate 0.5% among 340,000; AID 504803; in the data active = inhibition above about 36%;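 note: 0% = enzyme with DMSO and 100% = wells lacking enzyme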
SIAE primary: inhibitors of human sialic acid acetylesterase SIAE | Q9HAT2 | SIAE FP-Rh probe binding, fluorescence polarization | hit rate 0.69% among 370,000 | inhibition, % at 9.66 µM | AID 1053197;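 active = inhibition above a cutoff: mean of compounds within the control limits plus 3 SD of those, cut at about 17% in these data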;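 note: 0% = plate median of compound wells and 100% = probe without SIAE protein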
Target sequence (Q9HAT2 whole entry, looked up): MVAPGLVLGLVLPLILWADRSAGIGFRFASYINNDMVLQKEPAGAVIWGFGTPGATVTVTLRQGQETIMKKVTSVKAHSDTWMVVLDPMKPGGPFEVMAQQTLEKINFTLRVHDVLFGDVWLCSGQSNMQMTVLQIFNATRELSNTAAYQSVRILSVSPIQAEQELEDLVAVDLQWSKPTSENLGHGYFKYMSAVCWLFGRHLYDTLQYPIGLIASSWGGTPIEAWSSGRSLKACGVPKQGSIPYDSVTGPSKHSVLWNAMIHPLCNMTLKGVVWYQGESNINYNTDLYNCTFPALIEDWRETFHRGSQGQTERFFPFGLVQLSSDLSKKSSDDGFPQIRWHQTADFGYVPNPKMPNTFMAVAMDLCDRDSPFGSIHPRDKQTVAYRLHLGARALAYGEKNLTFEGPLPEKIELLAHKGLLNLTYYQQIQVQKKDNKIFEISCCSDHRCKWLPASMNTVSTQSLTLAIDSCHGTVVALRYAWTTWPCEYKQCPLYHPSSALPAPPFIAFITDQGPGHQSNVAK
TCR-CD3 inh: inhibitors of human TCR-CD3 interaction. TAMRA-labeled TCR probe fluorescence, biochemical. hit rate 0.37% among 360,000. inhibition, % at 9.4 µM. AID 651800;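 note: recombinant mutant TCR 2C K166C tagged with TAMRA read by polarization; 0% = receptor in buffer alone and 100% = receptor with positive control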
PAD4 FP inh: blocks human protein arginine deiminase 4. recombinant PAD4, RCA probe fluorescence polarization. AID 485272. hit rate 0.41% among 330,000. inhibition, % at 6.36 µM;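 active = percent inhibition above a cutoff equal to the mean of all tested compounds plus 3 SD, cut at about 15% in these data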;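 note: 0% = PAD4 with RCA probe and DMSO and 100% = probe without PAD4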
ABHD4 inh: inhibitors of mouse ABHD4 | purified mABHD4, FP-Rh probe fluorescence polarization | inhibition, % at 8.92 µM | hit rate 0.54% among 370,000;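 active = inhibition exceeding the mean over every tested compound plus 3 SD, cut at about 30% in these data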;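 note: 0% = plate median of compound wells and 100% = S159A mutant with DMSO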
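Test system: mABHD4 protein; Read-out basis: % inhibition; Incubation: 45 min + 60 min at 25 °C; Repeats: single replicate; Technique: fluorescence polarization with parallel and perpendicular emission, 525/598 nm; Compound: 8.92 µM, single dose; Benchmarks: full inhibition S159A mutant plus DMSO, zero as sample-well median.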
PRMT1 inh: inhibitors of human PRMT1 | inhibition, % at 2.79 µM | hit rate 1.3% among 370,000 | Q99873 | recombinant PRMT1, activity-based probe fluorescence polarization | AID 652257;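 active = inhibition above about 21% made by adding two undisclosed values, limit read from the data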
BSA TAMRA ctr: BSA probe counter-screen for TCR-CD3 inhibitors. shares compounds with TCR-CD3 inh. TAMRA-labeled BSA probe fluorescence counterscreen. inhibition, % at 9.4 µM. hit rate 10% among 1,200; in the data active = inhibition above about 23%;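 note: 0% = buffer low control and 100% = reference high control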
TCR-CD3 conf: confirmation of human TCR-CD3 interaction inhibitors; hit rate 48% among 1,200; TAMRA-labeled TCR probe fluorescence binding assay; shares compounds with TCR-CD3 inh; inhibition, % at 9.4 µM; AID 652036
PRMT1 confirm: confirmation of human PRMT1 inhibitors. recombinant His-PRMT1, activity-based probe fluorescence polarization. shares compounds with PRMT1 inh. inhibition, % at 2.79 µM. hit rate 42% among 3,300;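 active = mean inhibition across replicates above the hit cutoff derived for the earlier primary screen, cut at about 22% in these data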
mABHD4 conf: confirmation of mouse ABHD4 inhibitors; shares compounds with ABHD4 inh; purified mABHD4, FP-Rh probe fluorescence polarization; inhibition, % at 8.92 µM; hit rate 55% among 1,800; AID 720658;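 active = mean inhibition across replicates above the hit cutoff set in the primary screen, cut at about 30% in these data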;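 note: 0% = wild-type ABHD4 with DMSO and 100% = catalytically dead S159A mutant with DMSO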
SIAE inh conf: human SIAE inhibition, confirmation; SIAE FP-Rh activity-based probe, fluorescence polarization; inhibition, % at 9.66 µM; shares compounds with SIAE primary; hit rate 13% among 2,300;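 active = mean inhibition of the replicates above the hit cutoff set in the primary screen, cut at about 17% in these data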;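 note: 0% = SIAE with DMSO and probe and 100% = probe without SIAE; inhibitors lower polarization as more probe stays unbound to SIAE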
The depositor's hits bear a star. Cut-off read from the data, not from the text of the source, unless noted: active = inhibition above about 19%; inactive = the rest.

Cc1ccc(O)c(C(=O)c2cc(C#N)c(=O)n(-c3c(C)n(C)n(-c4ccccc4)c3=O)c2)c1 was read as HTRA1 inh -2, SIAE primary 7, TCR-CD3 inh 1, PAD4 FP inh 4, ABHD4 inh 1 and PRMT1 inh 3.
COc1ccc(/C(C)=N/NC(=S)NCCc2ccccc2)c(O)c1 was read as HTRA1 inh 21, SIAE primary 25*, TCR-CD3 inh 22*, PAD4 FP inh 4, ABHD4 inh 8, PRMT1 inh 7, BSA TAMRA ctr -6, TCR-CD3 conf 7 and SIAE inh conf 24*.
Screening Cc1cccc(Cn2cc(COC(=O)NCCc3ccccc3)nn2)c1 returned SIAE primary -4, ABHD4 inh -1 and PRMT1 inh -2.
Screening CCOC(=O)CC[C@@H]1CC[C@]2(CCCN(S(=O)(=O)c3ccccc3)C2)O1 returned SIAE primary 0, ABHD4 inh 3 and PRMT1 inh -2.
For CC(C)(C)OC(=O)n1ccc2ccc(-c3ccc4cc[nH]c4c3)cc21 the results were SIAE primary 6, ABHD4 inh 4 and PRMT1 inh 3.
CCOC(=O)C1=Nc2cccc3c(O)ccc1c23 was read as SIAE primary 30*, TCR-CD3 inh 85*, ABHD4 inh 29, PRMT1 inh 75*, BSA TAMRA ctr 141*, TCR-CD3 conf 110*, PRMT1 confirm 80* and SIAE inh conf 18*.
CC(=O)N[C@H]1C[C@@H]2O[C@H](CO)CC[C@@H]2O[C@@H]1CCc1ccc(-c2ccc(F)cc2)cc1 was read as SIAE primary 5, ABHD4 inh 4 and PRMT1 inh 1.
O=C(O)c1ccc(C=Nn2c(-c3ccc(F)cc3)n[nH]c2=S)cc1 was read as SIAE primary 7, ABHD4 inh 3 and PRMT1 inh 0.
Screening Cc1cc2c(cc1S(=O)(=O)N1CCN(c3cccc(C)c3C)CC1)OCCN2C returned HTRA1 inh -9, SIAE primary 87*, TCR-CD3 inh 127*, PAD4 FP inh 0, ABHD4 inh 129*, PRMT1 inh 3, BSA TAMRA ctr -1, TCR-CD3 conf 2, mABHD4 conf 78* and SIAE inh conf 58*.
For [O-][n+]1c2ccccc2[n+]([O-])c2cc(O)ccc21 the results were HTRA1 inh 28, SIAE primary 10, TCR-CD3 inh 21*, PAD4 FP inh 7, ABHD4 inh 31*, PRMT1 inh 4, BSA TAMRA ctr 10, TCR-CD3 conf 22* and mABHD4 conf 35*.
For CNC(=O)CSc1nc2nn(-c3ccccc3)c(=O)c-2c2n1CCCCC2 the results were HTRA1 inh 6 and PAD4 FP inh -1.
`O=C1C=CC(=O)c2c(O)c(N3CCN(CCOCCO)CC3)c(Br)c(O)c21` gave HTRA1 inh 31, SIAE primary 24*, TCR-CD3 inh 75*, ABHD4 inh 46*, PRMT1 inh 66*, BSA TAMRA ctr 1, TCR-CD3 conf 48*, PRMT1 confirm 93*, mABHD4 conf 72* and SIAE inh conf 15.
For O=C(NCCc1ccccc1)OCc1cn(Cc2ccc(Cl)cc2)nn1 the results were SIAE primary 6, ABHD4 inh -3 and PRMT1 inh 2.
Cc1c(C(=O)NNC(=O)c2ccccc2O)oc2ccccc12 was read as HTRA1 inh 28, SIAE primary 21*, TCR-CD3 inh 23*, ABHD4 inh 24, PRMT1 inh 4, BSA TAMRA ctr -9, TCR-CD3 conf 25* and SIAE inh conf 10.
For Cc1ccccc1Nc1c(-c2ccccn2)nc2ccccn12 the results were HTRA1 inh 8, SIAE primary 10, TCR-CD3 inh 2, PAD4 FP inh -1, ABHD4 inh 12 and PRMT1 inh -3.
Screening Cc1cccc(C2Nc3cccc4cccc(c34)N2)c1 returned HTRA1 inh -2, SIAE primary 3, TCR-CD3 inh 5, PAD4 FP inh -1, ABHD4 inh 1 and PRMT1 inh 8.
Cc1cc2cc(CNC(=O)c3cc4ccccc4o3)ccc2n1C was read as PAD4 FP inh 2.
Screening CN(C)/C=C1\C=C2C(=O)c3ccccc3N2C1=O returned HTRA1 inh 30, SIAE primary 21*, TCR-CD3 inh 39*, PAD4 FP inh 8, ABHD4 inh 8, PRMT1 inh 111*, BSA TAMRA ctr 113*, TCR-CD3 conf 74*, PRMT1 confirm 54* and SIAE inh conf 38*.
CCCOc1ccc(/C=N/NC(=S)Nc2ccccc2[N+](=O)[O-])c(O)c1 was read as SIAE primary 13, TCR-CD3 inh 27*, PAD4 FP inh -3, ABHD4 inh 39*, PRMT1 inh -4, BSA TAMRA ctr -12, TCR-CD3 conf 8 and mABHD4 conf 36*.
Screening COc1cc([N+](=O)[O-])cc(/C=N/NC(=O)c2ccc(NC(=O)c3ccc(C)cc3)cc2)c1O returned HTRA1 inh 8, SIAE primary 18*, TCR-CD3 inh 27*, ABHD4 inh -6, PRMT1 inh -4, BSA TAMRA ctr -5, TCR-CD3 conf 45* and SIAE inh conf 12.
`CCOC1=CC2=C(C(=O)C(Cl)=CC2=O)[C@@H]2CN(S(=O)(=O)c3ccc(C)cc3)[C@@H](c3ccccc3)[C@H]12` gave SIAE primary 23*, TCR-CD3 inh 15, ABHD4 inh 89*, PRMT1 inh 50*, PRMT1 confirm 91*, mABHD4 conf 101* and SIAE inh conf 18*.
Screening COc1ccc2c(c1)CN1CN(CC(C)C)S(=O)(=O)CC21 (stereo not given) returned SIAE primary -3, ABHD4 inh -6 and PRMT1 inh -3.
